According to paper PMC5188857 (Brazilian Journal of Medical and Biological Research, 2016):
Where “and” joins values, the source holds several entries; their conditions need not be identical. Equal values may be shown once. Read-outs that look alike come from different tables or passages of the source.

Legend:
[1] = Solubility at pH 7.4; type: physicochemical; conditions: 50 mM sodium phosphate buffer
How it was run: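 Working stock was spiked into 50 mM sodium phosphate buffer, pH 7.4, and held 2 h; concentrations up to 100 µM were tested. Samples were centrifuged at 1,000 g for 20 min at room temperature. Supernatant was diluted 1:1 in acetonitrile and quantified by LC-MS/MS (phenyl column, positive-ion MRM, internal standard).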

[2] = Plasma protein binding by equilibrium dialysis, rat plasma; type: in vitro ADME; conditions: 10 µM, means±SD, n=6
How it was run: (§1)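 Equilibrium dialysis used plasma (human or rat) spiked with 10 µM test compound in the donor side against phosphate buffer in the acceptor side. Plates were sealed and incubated 6 h at 37°C, 60 rpm, 5% CO2. Diclofenac (5 µM) served as positive control. Bound percentage is given as mean±SD, n=6.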

[3] = Plasma protein binding by equilibrium dialysis, human plasma; type: in vitro ADME; conditions: 10 µM, means±SD, n=6
How it was run: as §1

[4] = Permeability on MDCK-MDR1 cell monolayer; type: in vitro ADME; conditions: dog; for Papp B→A at 129 min: MDCK-MDR1; for Papp A→B at 129 min: MDCK-MDR1, Papp apical to basolateral, MDCK-MDR1 monolayer, n=3
[5] = tested on: MDCK-MDR1 cells; test: Permeability on MDCK-MDR1 cell monolayer; type: in vitro ADME; conditions: MDCK-MDR1 monolayer, n=3
[6] = tested on: P-gp; test: Permeability on MDCK-MDR1 cell monolayer; type: in vitro ADME; conditions: dog, MDCK-MDR1
[7] = Plasma stability, rat; type: in vitro ADME
How it was run: (§2)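 Test-compound-spiked rat or human plasma was incubated 6 h at 37°C. Percent recovery was then determined, reported as mean±SD, n=6.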

[8] = Plasma stability, human; type: in vitro ADME
How it was run: as §2

[9] = In vitro metabolism in rat liver microsomes; type: in vitro ADME
[10] = In vitro metabolism in human liver microsomes; type: in vitro ADME
[11] = In vitro metabolism in rat hepatocytes; type: in vitro ADME; conditions: rat, hepatocytes
[12] = tested on: rat hepatocytes; test: In vitro metabolism in rat hepatocytes; type: in vitro ADME; conditions: rat hepatocytes, 0.5 µM
[13] = In vitro metabolism in human hepatocytes; type: in vitro ADME; conditions: human, hepatocytes
[14] = tested on: human hepatocytes; test: In vitro metabolism in human hepatocytes; type: in vitro ADME; conditions: human hepatocytes, 0.5 µM, two separate experiments
[15] = molecular target: CYP2D6 (Homo sapiens, UniProt P10635); test: CYP profiling with purified isozyme; type: in vitro ADME; conditions: purified human CYP2D6 isozyme (Cypex)
Chain of CYP2D6 (P10635 whole entry): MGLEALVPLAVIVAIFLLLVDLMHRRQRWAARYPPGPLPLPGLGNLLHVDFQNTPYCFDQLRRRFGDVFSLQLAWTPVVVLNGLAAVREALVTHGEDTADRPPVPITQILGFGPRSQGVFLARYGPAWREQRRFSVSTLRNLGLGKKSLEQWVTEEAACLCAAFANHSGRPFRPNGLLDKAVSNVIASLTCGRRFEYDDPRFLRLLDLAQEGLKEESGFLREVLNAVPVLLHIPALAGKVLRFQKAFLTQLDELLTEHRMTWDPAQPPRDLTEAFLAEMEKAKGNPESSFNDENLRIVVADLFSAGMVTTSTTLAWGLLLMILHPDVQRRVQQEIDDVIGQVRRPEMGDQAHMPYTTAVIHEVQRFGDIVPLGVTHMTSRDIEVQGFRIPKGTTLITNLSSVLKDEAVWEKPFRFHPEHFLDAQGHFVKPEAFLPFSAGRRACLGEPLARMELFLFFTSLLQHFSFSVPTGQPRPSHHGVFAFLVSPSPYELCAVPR
How it was run: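 Purified human recombinant CYP isozyme ([…]) was pre-incubated 10 min, then run with 0.5 µM test compound and 2 mM NADPH in phosphate buffer at 37°C. CYP-specific probe substrates were incubated separately. Parent loss over time was measured by LC-MS/MS. Half-life came from nonlinear regression to a first-order decay equation.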

[16] = molecular target: CYP3A4 (Homo sapiens, UniProt P08684); test: CYP inhibition in human liver microsomes; type: in vitro ADME
Chain of CYP3A4 (P08684 whole entry): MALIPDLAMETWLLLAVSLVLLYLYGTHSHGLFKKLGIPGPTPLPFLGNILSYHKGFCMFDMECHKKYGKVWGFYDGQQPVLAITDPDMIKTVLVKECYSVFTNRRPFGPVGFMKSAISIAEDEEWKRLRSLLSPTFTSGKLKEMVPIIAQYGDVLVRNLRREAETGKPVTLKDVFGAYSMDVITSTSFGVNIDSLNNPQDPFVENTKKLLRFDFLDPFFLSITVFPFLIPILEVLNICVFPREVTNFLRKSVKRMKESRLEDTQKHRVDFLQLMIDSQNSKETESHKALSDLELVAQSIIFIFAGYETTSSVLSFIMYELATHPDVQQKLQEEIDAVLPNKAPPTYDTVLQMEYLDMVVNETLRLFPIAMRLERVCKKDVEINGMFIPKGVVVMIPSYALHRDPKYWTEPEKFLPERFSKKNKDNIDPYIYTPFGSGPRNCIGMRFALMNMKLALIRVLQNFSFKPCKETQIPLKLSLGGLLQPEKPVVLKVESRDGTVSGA

[17] = tested on: mice motor coordination; test: Rota-rod test; type: in vivo; conditions: 10 µg/kg iv, 3, 10 and 30 min after administration
How it was run: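 Adult male Swiss Webster mice (~40 g) were trained 1 day and 1 h before testing. Only those staying ≥1 min without falling were used. Test compound (10 µg/kg) or saline was given iv via the orbital plexus, 6 mice per group. At 3, 10 and 30 min, falls were counted over a 4-min observation, with latency to each fall recorded.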

[18] = tested on: mice; test: Acute toxicity test, single dose; type: in vivo; conditions: for Body temperature: 100 μg/kg ip
How it was run: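 Female Swiss Webster mice (25–30 g), 6 per condition, got a single ip dose of 100 μg/kg test compound, with saline controls. Behaviour, motor coordination, muscle tone, CNS and autonomic signs, water and food intake and lethality were scored during the first hour, at 2, 4 and 8 h, then daily to day 14. Anal-probe body temperature was taken before dosing and at 30 and 60 min.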

[19] = cited from earlier work
[20] = single dose 100 μg/kg ip, 14 days observation

For `COc1ccc(CCN2CCN(c3ccccc3OC)CC2)cc1OC.Cl` [LDT5, 1-(2-methoxyphenyl)-4-[2-(3,4-dimethoxyphenyl)ethyl]piperazine monohydrochloride], the solubility at 2 h [1] was no less than 100 µM, the “Binding to plasma proteins” value [2] was 80±2% and the “Binding to plasma proteins” value [3] was 73±1%. For the same compound, the Papp B→A at 129 min [4] was 32.4 ± 1.1 ×10⁻⁶ cm/s, the Papp A→B at 129 min [4] was roughly 32 ×10⁻⁶ cm/s and the “Papp apical to basolateral” value [5] was 32.2±1.1 ×10^-6 cm/s. The efflux ratio at 129 min [6] was 1, the recovery at 6 h [7] was 87 ± 4% and the recovery at 6 h [8] was 91 ± 4%. The half-life at 0.5 µM ([9]; male, Sprague Dawley, rat, liver microsomes) was 10 min, the Intrinsic clearance ([9]; rat liver microsomes, 0.5 µM, two separate experiments) was 6.4 mL·min^-1·g liver^-1 and 6.7 mL·min^-1·g liver^-1 and the half-life at 0.5 µM ([10]; both, human, liver microsomes) was greater than 30 min. It also gave an Intrinsic clearance ([10]; human liver microsomes, 0.5 µM) of less than 0.6 mL·min^-1·g liver^-1, a half-life at 0.5 µM [11] of 11 min and an Intrinsic clearance [12] greater than 2 mL·min^-1·g liver^-1. The half-life at 0.5 µM [13] was 120 min, the Intrinsic clearance [14] was < 0.2 mL·min^-1·g liver^-1 and 0.22 mL·min^-1·g liver^-1 and the half-life at 0.5 µM [15] was 5 min. The IC50 [16] was greater than 100 µM, the IC50 ([16]; read-out: IC50 CYP3A4, human liver microsomes, substrate testosterone) was greater than 100 µM and the “Effect on motor coordination (rota-rod)” value [17] was “no acute effect on mice motor coordination”. The Body temperature ([18]; 30 min after administration) was 35.5±0.2 °C, the Body temperature ([18]; 60 min after administration) was 35.17±0.31 °C and the Changes in behavior [18, 20] was “no changes in behavior”. For the same compound, the Lethality [18, 20] was “no lethality”.
In the case of `CCOc1ccccc1OCCN[C@H](C)Cc1ccc(OC)c(S(N)(=O)=O)c1` [tamsulosin], the “Binding to human plasma proteins” value [19] is listed as “around 99%”.
`C=C[C@H]1C[N@@]2CC[C@H]1C[C@@H]2[C@@H](O)c1ccnc2ccc(OC)cc12` [quinidine, reference compound] showed a Papp B→A at 129 min [4] of 39.5 ± 2.8 ×10⁻⁶ cm/s and a Papp A→B at 129 min [4] of 0.19 ± 0.05 ×10⁻⁶ cm/s.
